Like-named read-outs stand apart in the source and are kept apart here.
Legend:
[1] = system: RD cell line; assay: DIMSCAN in vitro cytotoxicity testing, RD; assay type: cell-based
Procedure, shortened: (§1)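 Test compound incubated with cells of a 24-line pediatric cancer panel for 96 h at 0.1 nM to 1 μM, then assessed by DIMSCAN. Relative IC50 (rIC50) derived per line. Panel comparison value is the panel rIC50 divided by the rIC50 of each cell line.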

[2] = system: Rh18 cell line; assay: DIMSCAN in vitro cytotoxicity testing, Rh18; assay type: cell-based
Procedure, shortened: as §1

[3] = system: TC-71 cell line; assay: DIMSCAN in vitro cytotoxicity testing, TC-71; assay type: cell-based
Procedure, shortened: as §1

[4] = system: CHLA-10 cell line; assay: DIMSCAN in vitro cytotoxicity testing, CHLA-10; assay type: cell-based
Procedure, shortened: as §1

[5] = system: CHLA-258 cell line; assay: DIMSCAN in vitro cytotoxicity testing, CHLA-258; assay type: cell-based
Procedure, shortened: as §1

[6] = system: SJ-GBM2 cell line; assay: DIMSCAN in vitro cytotoxicity testing, SJ-GBM2; assay type: cell-based
Procedure, shortened: as §1

[7] = system: NB-1643 cell line; assay: DIMSCAN in vitro cytotoxicity testing, NB-1643; assay type: cell-based
Procedure, shortened: as §1

[8] = system: MOLT-4 cell line; assay: DIMSCAN in vitro cytotoxicity testing, MOLT-4; assay type: cell-based
Procedure, shortened: as §1

[9] = system: PPTP in vitro cell line panel; assay: DIMSCAN in vitro cytotoxicity testing, panel summary; assay type: cell-based
[10] = system: KT-10 Wilms xenograft; assay: PPTP in vivo xenograft testing, KT-10; design: species or system mice
[11] = system: SK-NEP-1 Ewing xenograft; assay: PPTP in vivo xenograft testing, SK-NEP-1; design: species or system mice
[12] = system: EW8 Ewing xenograft; assay: PPTP in vivo xenograft testing, EW8; design: species or system mice
[13] = system: Rh28 ALV rhabdomyosarcoma xenograft; assay: PPTP in vivo xenograft testing, Rh28; design: species or system mice
[14] = system: Rh18 EMB rhabdomyosarcoma xenograft; assay: PPTP in vivo xenograft testing, Rh18; design: species or system mice
[15] = system: BT-28 medulloblastoma xenograft; assay: PPTP in vivo xenograft testing, BT-28; design: species or system mice
[16] = system: BT-50 medulloblastoma xenograft; assay: PPTP in vivo xenograft testing, BT-50; design: species or system mice
[17] = system: D456 glioblastoma xenograft; assay: PPTP in vivo xenograft testing, D456; design: species or system mice
[18] = system: NB-SD neuroblastoma xenograft; assay: PPTP in vivo xenograft testing, NB-SD; design: species or system mice
[19] = system: OS-2 osteosarcoma xenograft; assay: PPTP in vivo xenograft testing, OS-2; design: species or system mice
[20] = system: ALL-8 ALL T-cell xenograft; assay: PPTP in vivo xenograft testing, ALL-8; design: species or system mice
[21] = system: ALL xenografts; assay: PPTP in vivo testing, ALL xenograft panel summary; design: species or system mice
[22] = intravenous dose of 2 mg/kg; different mouse strain; cited from earlier work
[23] = cited from earlier work
[24] = 1 mg/kg IP Q4Dx3 repeated at Day 21

C=C1C[C@@H]2CC[C@@]34C[C@H]5O[C@H]6[C@@H](O3)[C@H]3O[C@H](CC[C@@H]3O[C@H]6[C@H]5O4)CC(=O)C[C@@H]3[C@@H](OC)[C@@H](C[C@H](O)CN)O[C@H]3C[C@H]3O[C@@H](CC[C@@H]1O2)C[C@@H](C)C3=C [Eribulin]
Panel rIC50/Line rIC50 [1]: 1.92
Relative in/out% [1]: −18%
Ymin % (observed) [1]: 4.49%
IC50 ([1]; Homo sapiens, 96 h, read-out: rIC50): 0.14 nM
IC50 ([2]; Homo sapiens, Rh18, 96 h, read-out: rIC50): 0.83 nM
Panel rIC50/Line rIC50 ([2]; Rh18): 0.33
Relative in/out% ([2]; Rh18): −53%
Ymin % (observed) ([2]; Rh18): 20.92%
Panel rIC50/Line rIC50 ([3]; TC-71): 2.45
Relative in/out% ([3]; TC-71): −99%
Ymin % (observed) ([3]; TC-71): 0.01%
IC50 ([3]; TC-71, 96 h, read-out: rIC50): 0.11 nM
IC50 ([4]; 96 h, read-out: rIC50): 0.11 nM
Panel rIC50/Line rIC50 ([4]; CHLA-10): 2.58
Relative in/out% ([4]; CHLA-10): −28%
Ymin % (observed) ([4]; CHLA-10): 4.54%
IC50 ([5]; 96 h, read-out: rIC50): 0.5 nM
Panel rIC50/Line rIC50 ([5]; CHLA-258): 0.54
Relative in/out% ([5]; CHLA-258): −84%
Ymin % (observed) ([5]; CHLA-258): 6.29%
IC50 ([6]; 96 h, read-out: rIC50): 0.51 nM
Panel rIC50/Line rIC50 ([6]; SJ-GBM2): 0.53
Relative in/out% ([6]; SJ-GBM2): −95%
Ymin % (observed) ([6]; SJ-GBM2): 0.46%
Panel rIC50/Line rIC50 ([7]; NB-1643): 0.57
Relative in/out% ([7]; NB-1643): −97%
Ymin % (observed) ([7]; NB-1643): 0.53%
IC50 ([7]; NB-1643, 96 h, read-out: rIC50): 0.47 nM
IC50 ([8]; Homo sapiens, MOLT-4, 96 h, read-out: rIC50): < 0.1 nM
Panel rIC50/Line rIC50 ([8]; MOLT-4): >2.74
Relative in/out% ([8]; MOLT-4): −99%
Ymin % (observed) ([8]; MOLT-4): 0.05%
Panel rIC50/Line rIC50, maximum ([9]; maximum of PPTP cell lines): >2.74
Relative in/out%, maximum ([9]; maximum of PPTP cell lines): −18%
Ymin % (observed), maximum ([9]; maximum of PPTP cell lines): 20.92%
Panel rIC50/Line rIC50, median ([9]; median of PPTP cell lines): 1.20
Relative in/out%, median ([9]; median of PPTP cell lines): −89%
Ymin % (observed), median ([9]; median of PPTP cell lines): 1.79%
Panel rIC50/Line rIC50, minimum ([9]; minimum of PPTP cell lines): 0.02
Relative in/out%, minimum ([9]; minimum of PPTP cell lines): −100%
Ymin % (observed), minimum ([9]; minimum of PPTP cell lines): 0.00%
IC50 ([9]; read-out: rIC50, maximum, maximum of PPTP cell lines): 14.8 nM
IC50 ([9]; read-out: rIC50, median, median of PPTP cell lines): 0.27 nM
IC50 ([9]; read-out: rIC50, minimum, minimum of PPTP cell lines): < 0.1 nM
IC50 ([9]; read-out: rIC50, most sensitive cell lines, lymphoid origin (three ALL, one ALCL, one NHL)): < 0.1 nM
IC50 ([9]; read-out: rIC50, other (non-neuroblastoma) PPTP cell lines): 0.14 nM
IC50 ([9]; read-out: relative IC50 (rIC50), range, range over the PPTP cell lines): 0.1 to 14.8 nM
EFS activity ([10]; 1 mg/kg IP): High (High activity requires: (a) an EFS T/C >2; (b) a significant difference in EFS distributions, and (c) a net reduction in median tumor volume for animals in the treated group at the end of treatment as compared to at treatment initiation)
Response activity ([10]; 1 mg/kg IP): High (A high level of activity is indicated by a score of 6 or more)
T/C volume activity ([10]; 1 mg/kg IP): High (High activity = T/C ≤0.15)
EFS T/C [10, 24]: >3.7
Median final RTV (CD45%) [10, 24]: 0.0
Tumor volume T/C ([10]; 1 mg/kg IP, Day 21 or earlier): 0.01
EFS activity ([11]; 1 mg/kg IP): High (High activity requires: (a) an EFS T/C >2; (b) a significant difference in EFS distributions, and (c) a net reduction in median tumor volume for animals in the treated group at the end of treatment as compared to at treatment initiation)
Response activity ([11]; 1 mg/kg IP): High (A high level of activity is indicated by a score of 6 or more)
T/C volume activity ([11]; 1 mg/kg IP): High (High activity = T/C ≤0.15)
EFS T/C [11, 24]: >4.3
Median final RTV (CD45%) [11, 24]: 0.0
Tumor volume T/C ([11]; 1 mg/kg IP, Day 21 or earlier): 0.00
EFS activity ([12]; 1 mg/kg IP): High (High activity requires: (a) an EFS T/C >2; (b) a significant difference in EFS distributions, and (c) a net reduction in median tumor volume for animals in the treated group at the end of treatment as compared to at treatment initiation)
Response activity ([12]; 1 mg/kg IP): High (A high level of activity is indicated by a score of 6 or more)
T/C volume activity ([12]; 1 mg/kg IP): High (High activity = T/C ≤0.15)
EFS T/C [12, 24]: >3.1
Median final RTV (CD45%) [12, 24]: 0.0
Tumor volume T/C ([12]; 1 mg/kg IP, Day 21 or earlier): 0.00
EFS activity ([13]; 1 mg/kg IP): High (High activity requires: (a) an EFS T/C >2; (b) a significant difference in EFS distributions, and (c) a net reduction in median tumor volume for animals in the treated group at the end of treatment as compared to at treatment initiation)
Response activity ([13]; 1 mg/kg IP): High (A high level of activity is indicated by a score of 6 or more)
T/C volume activity ([13]; 1 mg/kg IP): Int (Intermediate activity = T/C ≤0.45 but >0.15)
EFS T/C [13, 24]: >2.4
Median final RTV (CD45%) [13, 24]: 0.0
Tumor volume T/C ([13]; 1 mg/kg IP, Day 21 or earlier): 0.29
EFS activity ([14]; 1 mg/kg IP): Int (Intermediate activity = criteria (a) and (b) above, but not having a net reduction in median tumor volume for treated animals at the end of the study)
Response activity ([14]; 1 mg/kg IP): Int (intermediate activity by a score of ≥2 but <6)
T/C volume activity ([14]; 1 mg/kg IP): Low (Low activity = T/C >0.45)
EFS T/C [14, 24]: >3.2
Median final RTV (CD45%) [14, 24]: 1.8
Tumor volume T/C ([14]; 1 mg/kg IP, Day 21 or earlier): 0.76
EFS activity ([15]; 1 mg/kg IP): High (High activity requires: (a) an EFS T/C >2; (b) a significant difference in EFS distributions, and (c) a net reduction in median tumor volume for animals in the treated group at the end of treatment as compared to at treatment initiation)
Response activity ([15]; 1 mg/kg IP): Int (intermediate activity by a score of ≥2 but <6)
T/C volume activity ([15]; 1 mg/kg IP): Int (Intermediate activity = T/C ≤0.45 but >0.15)
EFS T/C [15, 24]: >3.3
Median final RTV (CD45%) [15, 24]: 0.7
Tumor volume T/C ([15]; 1 mg/kg IP, Day 21 or earlier): 0.44
Response activity ([16]; 1 mg/kg IP): Low (low activity by a score of <2)
T/C volume activity ([16]; 1 mg/kg IP): Low (Low activity = T/C >0.45)
EFS T/C [16, 24]: >1.1
Median final RTV (CD45%) [16, 24]: >4
Tumor volume T/C ([16]; 1 mg/kg IP, Day 21 or earlier): 0.78
EFS activity ([17]; 1 mg/kg IP): Int (Intermediate activity = criteria (a) and (b) above, but not having a net reduction in median tumor volume for treated animals at the end of the study)
Response activity ([17]; 1 mg/kg IP): Int (intermediate activity by a score of ≥2 but <6)
T/C volume activity ([17]; 1 mg/kg IP): Low (Low activity = T/C >0.45)
EFS T/C [17, 24]: 3.4
Median final RTV (CD45%) [17, 24]: >4
Time to event [17, 24]: 19.8
Tumor volume T/C ([17]; 1 mg/kg IP, Day 21 or earlier): 1.00
EFS activity ([18]; 1 mg/kg IP): Int (Intermediate activity = criteria (a) and (b) above, but not having a net reduction in median tumor volume for treated animals at the end of the study)
Response activity ([18]; 1 mg/kg IP): Int (intermediate activity by a score of ≥2 but <6)
T/C volume activity ([18]; 1 mg/kg IP): Low (Low activity = T/C >0.45)
EFS T/C [18, 24]: 2.4
Median final RTV (CD45%) [18, 24]: >4
Time to event [18, 24]: 17.5
Tumor volume T/C ([18]; 1 mg/kg IP, Day 21 or earlier): 0.53
EFS activity ([19]; 1 mg/kg IP): High (High activity requires: (a) an EFS T/C >2; (b) a significant difference in EFS distributions, and (c) a net reduction in median tumor volume for animals in the treated group at the end of treatment as compared to at treatment initiation)
Response activity ([19]; 1 mg/kg IP): Int (intermediate activity by a score of ≥2 but <6)
T/C volume activity ([19]; 1 mg/kg IP): Int (Intermediate activity = T/C ≤0.45 but >0.15)
EFS T/C [19, 24]: >2.5
Median final RTV (CD45%) [19, 24]: 0.8
Tumor volume T/C ([19]; 1 mg/kg IP, Day 21 or earlier): 0.21
EFS activity ([20]; 1.5 mg/kg IP): High (High activity requires: (a) an EFS T/C >2; (b) a significant difference in EFS distributions, and (c) a net reduction in median tumor volume for animals in the treated group at the end of treatment as compared to at treatment initiation)
Response activity ([20]; 1.5 mg/kg IP): High (A high level of activity is indicated by a score of 6 or more)
EFS T/C ([20]; 1.5 mg/kg IP Q4Dx3 repeated at Day 21): >7.9
Median final RTV (CD45%) ([20]; CD45%, 1.5 mg/kg IP): 0.0%
xenografts with CR or MCR ([21]; ALL panel): All eight
xenografts with high EFS T/C activity ([21]; ALL panel): six of eight
xenografts with significant difference in EFS distribution compared to control ([21]; evaluable ALL xenografts, 1.5 mg/kg): 8 of 8
AUC [22]: 1,132 ng hour/ml
systemic exposure (AUC) ([23]; humans, 1.4 mg/m^2 dose): approximately 790 ng hour/ml
serum half-life ([23]; patients): 37.8 h

— paper PMC4263960 (Pediatric blood & cancer, 2013)
